# Measured values reported in ChEMBL document CHEMBL1132551, “Selective inhibitors of glial GABA uptake: synthesis, absolute stereochemistry, and pharmacology of the enantiomers of 3-hydroxy-4-amino-4,5,6,7-tetrahydro-1,2-benzisoxazole (exo-THPO) and analogues” (J Med Chem, 1999).
# pIC50: −log10 of the molar value.
# What was measured:
# Mus musculus [1] = species: Mus musculus; assay: Effect on glial GABA(1 uM) uptake was measured using astrocytes cultured from cerebral cortices of new born mice.; assay type: functional, organism-based
# Mus musculus [2] = species: Mus musculus; assay: Effect on neuronal GABA(1 uM) uptake was measured using neurons cultured from cerebral cortices of 15-day-old mouse embryos.; assay type: functional, organism-based
# Rattus norvegicus = species: Rattus norvegicus; assay: Inhibition of GABA uptake into crude synaptosomes prepared from adult rat brain; assay type: functional
# In short: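 Crude synaptosomes from adult rat brain were preincubated with inhibitor for 10 min at 20 °C. Uptake was then run at 0.05 μM GABA.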
# [3] = The apparent partition coefficient(D) in n-octanol-0.05 M phosphate buffer (pH 7.4) at 21 degree celsius.; assay type: physicochemical
# In short: (§1)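 Organic and aqueous phases were mutually saturated at 21 °C. Compound was dissolved in the aqueous buffer at (2–3) × 10^-5 M and shaken 10–15 min to equilibrium. Phases were separated by centrifugation for 3–5 min. Aqueous concentration before and after distribution was measured by HPLC, and D was reported as log D.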
# [4] = Hydrolysis was studied in 0.02 M phosphate buffer containing 80% human plasma (pH 7.4) at 37 degree celsius; stable; assay type: ADME, cell-free
# In short: (§2)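 Initial compound concentration was (2–3) × 10^-5 M, held at 37 °C. Samples taken over time were deproteinized with EtOH and centrifuged 3–5 min. Supernatant was analyzed by RP-HPLC at 220 nm; half-life was derived from residual compound over time.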
# [5] = Hydrolysis was studied in 0.02 M aqueous phosphate buffer (pH 7.4) at 37 degree celsius; stable; assay type: ADME
# In short: (§3)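 Prodrug stock in MeCN–H2O was added to prewarmed buffer, giving (2–3) × 10^-5 M final. Tubes were held at 37 ± 0.2 °C and sampled over time for RP-HPLC at 220 nm, quantified by peak area against standards. Pseudo-first-order rate constants came from slopes of log residual prodrug versus time, expressed as t1/2.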
# [6] = The apparent partition coefficient(D) in cyclohexane-0.05 M phosphate buffer (pH 7.4) at 21 degree celsius.; assay type: physicochemical; in short: as §1
# [7] = Hydrolysis was studied in 0.02 M aqueous phosphate buffer (pH 7.4) at 37 degree celsius.; assay type: ADME; in short: as §3
# [8] = Hydrolysis was studied in 0.02 M phosphate buffer containing 80% human plasma (pH 7.4) at 37 degree celsius.; assay type: ADME, cell-free; in short: as §2
Compound,pIC50 (Mus musculus [1]),pIC50 (Rattus norvegicus),pIC50 (Mus musculus [2]),further results
CN(C)C1CCCc2onc(O)c21 (stereo not drawn),< 3.30,3.54,< 3.00,–
OCCNC1CCCc2onc(O)c21 (stereo not drawn),< 3.30,3.76,< 3.00,–
N[C@H]1CCCc2onc(O)c21,–,< 3.52,–,–
CNC1CCCc2snc(O)c21 (stereo not drawn),< 3.30,3.62,< 3.00,–
CC(=O)OCCNC1CCCc2onc(O)c21 (stereo not drawn),< 3.30,3.90,< 3.00,–
Oc1noc2c1C(N1CCCC1)CCC2 (stereo not drawn),< 3.30,3.70,< 3.00,–
NC1CCCc2snc(O)c21 (stereo not drawn),< 3.30,3.54,< 3.00,–
CN[C@H]1CCCc2onc(O)c21,–,< 3.52,–,–
CNC1CCCc2onc(OCOC(=O)C(C)(C)C)c21 (stereo not drawn),–,–,–,logD [3]: 0.65; logD [6]: -0.17; half-life [7]: 75 h; half-life [8]: 0.25 h
N[C@@H]1CCCc2onc(O)c21,3.55,3.93,3.17,–
Oc1noc2c1CNCC2,3.57,3.79,3.28,–
NC1CCCc2onc(O)c21 (stereo not drawn),3.68,3.74,3.05,–
CNC1CCCc2on(COC(=O)C(C)(C)C)c(=O)c21 (stereo not drawn),–,–,–,logD [3]: 0.05; logD [6]: -1.4; half-life [7]: 267 h; half-life [8]: 0.117 h

# Further lines, with some results ahead:
pIC50 (Mus musculus [1]),pIC50 (Rattus norvegicus),Compound,pIC50 (Mus musculus [2]),further results
4.80,5.30,O=C(O)[C@@H]1CCCNC1 [(R)-NIPECOTIC ACID],4.92,–
4.55,4.20,CNC1CCCc2onc(O)c21 (stereo not drawn),3.37,logD [3]: -2.3; T1/2 [4]: stable; T1/2 [5]: stable
3.56,3.98,CCNC1CCCc2onc(O)c21 (stereo not drawn),3.41,–
4.22,4.41,CN[C@@H]1CCCc2onc(O)c21,3.29,–
< 3.30,4.01,C=CCNC1CCCc2onc(O)c21 (stereo not drawn),< 3.00,–
4.54,4.92,O=C(O)C1=CCCNC1 [GUVACINE],4.49,–
